Measured values from different studies.
Protocols differ between the studies behind these lines.
UGT2B7: UDP-glucuronosyltransferase 2B7 (UGT2B7, Homo sapiens, UniProt P16662)

O=C1[O][Pt]2([NH][C@@H]3CCCC[C@H]3[NH]2)[O]C1=O (relative stereo) — MRT (cynomolgus monkey, plasma; oral, 10 mg/kg): 19.7 h
C=C1CCC2C(C)(CO)C(=O)CCC2(C)C1C=CC1=CCOC1=O (centres unmarked) — Ki (UGT2B7; enzyme activity, inhibitor): 13.7 µM
CC(Cc1ccccc1)NCCn1cnc2c1c(=O)n(C)c(=O)n2C (centres unmarked) — inhibition (Voltage-gated inwardly rectifying potassium channel KCNH2 (KCNH2, Homo sapiens, UniProt Q12809); ligand displacement, radioligand; 10 µM): -4%
Cc1ncc2n1-c1ccc(Cl)cc1C(c1ccccc1F)=NC2 — Tmax (human, plasma; oral, 2 mg, single dose): 0.67 h
O=C(O)c1cn(Cc2ccc(F)cc2)c2ccccc12 — Km (UGT2B7; enzyme activity, substrate): 61.5 µM
Cc1ncc2n1-c1ccc(Cl)cc1C(c1ccccc1F)=NC2 — Tmax (human, plasma; intravenous, 3 µg, single dose): 0.0333 h
C[C@@H](c1ccc2nccn2c1)n1nnc2ncc(-c3cnn(C)c3)nc21 — Tmax (human, plasma; oral, 600 mg): 4 h
CN(C)CCc1c[nH]c2ccccc12 — Tmax (human, plasma; intravenous, 9 mg, healthy volunteers, infusion): 0.16 h
CC(=C/C=C/C(C)=C/C(=O)O)/C=C1\CCCc2ccccc21 — Tmax (human, plasma; oral, 20 mg, single dose, fasted, healthy volunteers): 2.88 h
COc1ccc(C[C@@H]2NC(=O)[C@H]([C@@H](C)O)NC(=O)[C@@H]3[C@@H]4CCN3C(=O)[C@@H]3Cc5cn(c6ccc(F)cc56)CCCCCCN(Cc5ccc(cc5)CCNC(=O)[C@]5(C)CCCN5C2=O)C(=O)CCC(=O)N[C@@H](C)C(=O)N[C@H](CNC(=O)CCCCC[N+](C)(C)C)C(=O)N[C@@H](Cc2cccc(c2)CNC(=O)CO4)C(=O)N3)cc1 — Tmax (human, plasma; oral, 200 mg, single dose): 14.5 h
Cl.Cl.O=C(CCN1CCCCC1)c1ccc(-c2ccc(C(=O)CCN3CCCCC3)cc2)cc1 — MRT(0-t) (Sprague-Dawley rat, plasma; oral, 100 mg/kg): 12.2 h
C=C1CC[C@@H]2[C@](C)(CO)[C@H](O)CC[C@@]2(C)[C@@H]1/C=C/C1=CCOC1=O — Ki (UGT2B7; enzyme activity, inhibitor): 6.9 µM
CSCC[C@H](NC(=O)COCCOCCNC(=O)COCCOCCNC(=O)CC[C@H](NC(=O)CCCCCCCCCCCCCCCCC(=O)O)C(=O)O)C(=O)N[C@H]1CSSC[C@@H](C(=O)NCC(=O)N[C@@H](CO)C(=O)NCC(=O)N[C@@H](CO)C(=O)N[C@@H](CC(=O)O)C(=O)N[C@@H](Cc2ccc(O)cc2)C(=O)N[C@@H](CCCCN)C(=O)N[C@@H](CC(=O)O)C(=O)N[C@@H](CC(=O)O)C(=O)N[C@@H](CC(=O)O)C(=O)N[C@@H](CC(=O)O)C(=O)N[C@@H](CCCCN)C(N)=O)NC(=O)[C@H](Cc2ccccc2)NC(=O)[C@@H]2CCCN2C(=O)[C@H](Cc2c[nH]c3ccccc23)NC(=O)[C@H](CC(C)C)NC(=O)[C@H](CCSC)NC(=O)[C@H](Cc2c[nH]cn2)NC(=O)[C@H](Cc2ccccc2)NC(=O)[C@H](Cc2c[nH]cn2)NC(=O)[C@H]([C@@H](C)O)NC(=O)[C@H](Cc2ccccc2)NC1=O — MRT (male Sprague-Dawley rat, plasma; intravenous): 13.7 h
N=C(N)NCCC[C@@H](NC(=O)[C@@H](N)Cc1ccccc1)C(=O)N[C@@H](Cc1ccccc1)C(=O)N[C@@H](CCCCN)C(N)=O — Tmax (human, plasma; subcutaneous, 15 mg, patients): 0.75 h
